Screens as filed in PubChem.
Xi reactivation: X-chromosome reactivation activator; XiGFP mouse fibroblasts, % GFP-positive cells imaging, 3 d; cells co-treated with 5-aza-dC sensitizer; scaled so ellipticine positive control = 100%; hit rate 0.055% among 360,000; activation, % at 7.58 µM;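 active = mean normalized replicate activation at least 10% and every replicate at or above 10%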;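 note: 0% = median of on-plate neutral control wells and 100% = ellipticine 6 µM median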
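Schedule: 3 d treatment, 15 min room-temperature fixation; system: 68-5-11 XiGFP fibroblast line; buffer or medium: DMEM plus 5-aza-dC sensitizer; control set: ellipticine 6 µM positive control; compound: one concentration, pinned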
Rin1 Abl inh: inhibitors of human Rin1-Abl protein interaction. hit rate 0.4% among 360,000. inhibition, % at 7.35 µM. TR-FRET Rin1/Abl binding, biochemical; in the data active = inhibition above about 5%, passing the limit was not always enough
ABHD5-PLIN5 inh: ABHD5-PLIN5 protein interaction inhibition; Q00G26+Q8WTS1; Split G. princeps luciferase complementation, luminescence, 4 h; inhibition, % at 4 µM; hit rate 0.78% among 360,000;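 active = inhibition above the mean inhibition across every tested compound plus 3 SD, cut at about 22% in these data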;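 note: 0% = DMSO only wells and the 100% control is not disclosed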
Rpn11 block: blocks the human proteasome subunit Rpn11; AID 588493; human 26S proteasome, Ub4-pepOG fluorescence polarization; 20S core pre-blocked with epoxomicin; O00487; hit rate 0.59% among 360,000; inhibition, % at 20 µM;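 active = inhibition at 20 µM, scaled to each plate's controls, above about 33%, limit read from the data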
NadD block: blocks S. aureus nicotinate mononucleotide adenylyltransferase; purified NadD enzyme, colorimetric absorbance read-out; inhibition, % at 20 µM; hit rate 0.78% among 360,000; AID 602399; in the data active = inhibition above about 26%
ABHD5-PLIN5 conf: ABHD5-PLIN5 interaction inhibition, confirmed; shares compounds with ABHD5-PLIN5 inh; biochemical ABHD5-PLIN5 interaction, luminescence; inhibition, % at 4 µM; hit rate 67% among 2,200; in the data active = inhibition above about 23%;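 note: 0% = DMSO vehicle wells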
HNF4 counter: active in HNF4 split-luciferase counter-screen for ABHD5-PLIN5 inhibitors; shares compounds with ABHD5-PLIN5 inh; HNF4 dimerization, luminescence, biochemical; AID 651674; hit rate 77% among 2,200; inhibition, % at 4 µM;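 active = mean inhibition across replicate wells exceeding the computed hit threshold, cut at about 13% in these data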;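 note: light from luciferase halves that rejoin when HNF4 fusion proteins dimerize; 0% = DMSO only wells and the 100% control is not given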
Target sequence (P41235 whole entry, looked up, the tested form may be a part): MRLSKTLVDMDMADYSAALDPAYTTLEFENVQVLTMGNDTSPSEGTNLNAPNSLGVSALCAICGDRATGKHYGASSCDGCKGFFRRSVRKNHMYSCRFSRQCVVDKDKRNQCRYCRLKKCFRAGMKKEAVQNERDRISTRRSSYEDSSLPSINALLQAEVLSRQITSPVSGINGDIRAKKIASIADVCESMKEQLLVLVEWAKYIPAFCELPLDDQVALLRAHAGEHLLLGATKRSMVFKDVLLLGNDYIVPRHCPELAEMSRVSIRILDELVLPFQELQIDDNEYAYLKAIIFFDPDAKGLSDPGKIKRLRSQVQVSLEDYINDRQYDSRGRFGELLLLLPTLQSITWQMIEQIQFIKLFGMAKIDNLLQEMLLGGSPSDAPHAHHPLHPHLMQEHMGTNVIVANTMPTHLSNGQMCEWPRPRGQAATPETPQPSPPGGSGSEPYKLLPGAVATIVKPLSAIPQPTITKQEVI
An asterisk follows results filed as active; nt = no result shown. Shown are actives, neighbours in structure and some others; about 1.9% of the full set was active somewhere.

SMILES	Xi reactivation	Rin1 Abl inh	ABHD5-PLIN5 inh	Rpn11 block	NadD block	ABHD5-PLIN5 conf	HNF4 counter
COc1cc(/C=C/C=C2/CC/C(=C/C=C/c3ccc(O)c(OC)c3)C2=O)ccc1O	0	6	26*	nt	70*	62*	68*
CCCC(=O)Nc1nc(C)c(-c2csc(Nc3cc(OC)ccc3OC)n2)s1	0	-1	-19	10	22	nt	nt
CCCCC[C@@H](C)N1C[C@@H](COCc2ccccc2)Oc2cc(N3CC[C@@H](N(C)C)C3)ccc2S1(=O)=O	0	nt	28*	nt	7	2	-5
Cc1cc(C)cc(C(=O)N2CC(=O)Nc3ccccc32)c1	nt	1	-3	5	-1	nt	nt
O=C1/C(=C/c2ccccc2)CN(C(=O)CCN2CCOCC2)C/C1=C\c1ccccc1	1	7	99*	0	2	103*	105*
Cn1cnc([N+](=O)[O-])c1S(=O)(=O)c1cccc(Cl)c1	0	0	61*	-2	1	64*	94*
CC(=O)N(C)C[C@H]1Oc2ccc(N)cc2CC(=O)N(C)C[C@@H]1C	0	nt	nt	nt	nt	nt	nt
Cc1cccc(S(=O)(=O)c2c(N)n(Cc3ccco3)c3nc4ccccc4nc23)c1	nt	-4	6	nt	25	nt	nt
CN(C)CCCN(C(=O)c1ccco1)c1nc2ccc(Br)cc2s1	0	-2	25*	0	-7	17	7
CN1C(=S)N(c2cccnc2)C(=O)/C1=C\c1ccc(C(C)(C)C)cc1	0	0	38*	2	9	65*	55*
CCOc1ccc(S(=O)(=O)N(CC(=O)NCc2cccnc2)c2ccc(F)cc2)cc1	0	2	40*	-3	-7	1	-5
O=C(O)c1cccc(NC2=C(Cl)C(=O)c3ccccc3C2=O)c1	2	0	38*	5	0	38*	24*
O=c1c(-c2ccco2)nc2ccccc2n1C(CCc1ccccc1)c1nc2ccccc2[nH]1 (stereo unspecified)	0	nt	72*	nt	nt	55*	10
CCN(CC)CCNC(=O)c1ccc(NC(=O)c2cn(-c3ccccc3)nc2-c2cccs2)cc1	1	-4	35*	2	0	18	-5
Cc1ccc(/C=C/C(=O)N2CC(=O)Nc3ccccc32)o1	0	0	25*	-6	5	20	30*
C[C@H]1CN([C@@H](C)CO)S(=O)(=O)c2ccc(-c3ccncc3)cc2O[C@@H]1CN(C)C(=O)C1CCCCC1	1	nt	nt	nt	nt	nt	nt
C[C@@H]1CN([C@@H](C)CO)C(=O)c2cc(NS(C)(=O)=O)ccc2O[C@@H](C)CCCCO[C@H]1CN(C)Cc1ccccc1	-1	nt	nt	nt	nt	nt	nt
CC[n+]1c(/C=C/Nc2ccccc2)sc2ccccc21	nt	-4	3	2	13	nt	nt
O=C(NCc1ccco1)/C(=C/c1ccc(C(F)(F)F)cc1)c1nc2ccccc2[nH]1	0	2	19	18	15	nt	nt
CC1=CC(=O)C=CC1=Nc1ccc(N(C)C)cc1	0	4	86*	-4	6	98*	113*
CCCNC(=O)N1CC2(CN(Cc3ccc(OC)cc3)C2)c2c(n(C)c3cc(OC)ccc23)[C@H]1CO	0	nt	nt	nt	nt	nt	nt
COc1cc(/C=C/c2[nH]c(=O)[nH]c(=O)c2[N+](=O)[O-])cc([N+](=O)[O-])c1O	0	2	33*	-13	0	44*	33*
COc1ccc(-n2nnnc2S(=O)(=O)Cc2ccc(C(=O)O)cc2)cc1	nt	-1	54*	-1	3	79*	81*
Cc1ccc(NC(=O)c2cnccn2)c(Br)c1	0	0	100*	-7	-5	2	1
COc1ccc(C(=O)Nc2ccc3c(c2)OC[C@@H](C)NC[C@H](C)[C@@H](OC)CN(C)C3=O)cc1	0	nt	nt	nt	nt	nt	nt
SMILES	Xi reactivation	Rin1 Abl inh	ABHD5-PLIN5 inh	Rpn11 block	NadD block	ABHD5-PLIN5 conf	HNF4 counter
Cc1ccc(C(=O)NCCn2cc(SCC(=O)Nc3cc(C)on3)c3ccccc32)cc1	0	2	-17	0	1	nt	nt
CC(C)(C)NC(=O)C(c1ccncc1)n1c(=O)c(-c2ccco2)nc2ccccc21 (stereo unspecified)	0	nt	48*	nt	nt	44*	14*
C(#Cc1ccccc1)C[N+]1(CC#Cc2cccc3ccccc23)CCCC1	0	-3	27*	-22	5	11	3
CC(NC(=O)C12CC3CC(CC(C3)C1)C2)c1ccc2c(c1)OCCO2 (stereo unspecified)	nt	2	-2	-13	-15	nt	nt
COc1ccc(/C=C2\CCC(C3CCCC3)C2=O)cc1 (stereo unspecified)	0	0	0	-4	2	nt	nt
COC(=O)c1ccc(CN2CC(=O)N3[C@H](CO)[C@@H](c4ccc(-c5ccccc5)cc4)[C@H]3C2)cc1	0	nt	nt	nt	nt	nt	nt
CCCCOC(=O)C(C#N)c1nc2ccccc2nc1N1CCN(Cc2ccc3c(c2)OCO3)CC1 (stereo unspecified)	nt	-3	15	4	15	nt	nt
COc1ccccc1S(=O)(=O)N[C@@H]1CC[C@H](CC(=O)NCc2cc(F)cc(F)c2)O[C@@H]1CO	-1	nt	nt	nt	nt	nt	nt
CC1(C)Cc2c(C#N)c(NC3CCCCC3)nc(-c3ccco3)c2CO1	nt	5	34*	22	10	33*	41*
C[C@H](CO)N1C[C@H](C)[C@@H](CN(C)Cc2ccc3c(c2)OCO3)Oc2ccc(NC(=O)Nc3ccc(C(F)(F)F)cc3)cc2CC1=O	0	nt	nt	nt	nt	nt	nt
O=C(C[C@H]1CC[C@H](NC(=O)C2CCOCC2)[C@H](CO)O1)Nc1ccccc1	0	nt	nt	nt	nt	nt	nt
C=C1C(=O)[C@]23C[C@H]1CCC2[C@@]1(C)C(C[C@@H]3O)[C@](C)(C(=O)O)C[C@H](O)[C@@H]1O (stereo partly specified)	0	3	38*	-4	1	38*	83*
C[C@@H]1CN([C@H](C)CO)C(=O)c2ccccc2-c2ccccc2CO[C@@H]1CN(C)C(=O)Oc1ccccc1	0	nt	nt	nt	nt	nt	nt
CC(=O)N1CCN(c2nc(-c3ccco3)c3c(c2C#N)CC(C)(C)SC3)CC1	nt	-4	35*	11	18	21	18*
COc1ccc(CN(C(=O)/C=C/C(=O)c2ccc(OC)cc2O)C(C(=O)NC2CCCCC2)c2ccncc2)cc1 (stereo unspecified)	0	0	6	6	10	nt	nt
O=C(NCc1ccco1)c1ccc2c(c1)C(=O)c1ccccc1-2	nt	-5	33*	-6	4	46*	49*
O=C(C1CCCCC1)N1CC2(C1)[C@H](c1ccccc1)[C@@H](CO)N2Cc1ccccc1F	0	nt	nt	nt	nt	nt	nt
O=c1[nH]c(/C=C/c2ccccc2)c([N+](=O)[O-])c(=O)[nH]1	0	-1	27*	-8	-5	73*	62*
